Converted amounts (≈) assume the structure as drawn.
Key:
[1] = Cmax in ICR (CD-1) mouse at 50 mg/kg, po measured up to 1440 mins by LC-MS/MS analysis; assay type: ADME, organism-based; parameters: route oral, dose 50 mg/kg, time <=1440; conditions: in vivo
In short: (§1)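 Male ICR (CD-1) mice, 22 ± 2 g, given the free base in DMSO/Solutol HS-15/0.9% NaCl (5/5/90, v/v/v), IV at 10 mg/kg or PO at 50 mg/kg; 24 mice per route, three per timepoint. Plasma was taken by cardiac puncture at 3–1440 min (IV) or 10–1440 min (PO), measured by LC-MS/MS, and parameters were derived by noncompartmental analysis.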

Staphylococcus aureus [2] = experiment: Antibacterial activity against methicillin-resistant Staphylococcus aureus USA300 by CLSI method; assay type: functional
Kv4.3 (KCND3) [3] = target: T1, Kv4.3 (KCND3) (Homo sapiens, UniProt Q9UK17); experiment: Inhibition of recombinant human Kv4.3 expressed in human HEK293 cells at 100 uM measured at peak current by automated Qpatch clamp assay relative to control; assay type: ADME, cell-based; conditions: HEK293 cells expressing recombinant human Kv4.3
Kv4.3 (KCND3) [4] = target: T1, Kv4.3 (KCND3); experiment: Inhibition of recombinant human Kv4.3 expressed in human HEK293 cells at 100 uM measured at end current by automated Qpatch clamp assay relative to control; assay type: ADME, cell-based; conditions: HEK293 cells expressing recombinant human Kv4.3
[5] = target: Sodium channel protein type 5 subunit alpha (Homo sapiens, UniProt Q14524); experiment: Activation of recombinant human Nav1.5 late expressed in human HEK293 cells assessed as activation of late current at 100 uM by automated Qpatch clamp assay relative to control; assay type: ADME, cell-based; conditions: hek293, 100 µM
HepaRG = experiment: Cytotoxicity against human HepaRG cells at 100 uM by ATP depletion assay; assay type: cell-based
In short: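 An ATP depletion read-out in HepaRG cells gave cytotoxicity across 0.01–100 μM, reported as % cytotoxicity at 100 μM.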

Topoisomerase IV = Topoisomerase IV (Staphylococcus aureus, UniProt P0C1S7+P0C1U9); experiment: Inhibition of Staphylococcus aureus topoisomerase IV decatenation activity using kDNA as substrate by ethidium bromide/bromophenol blue staining based agarose gel electrophoresis analysis; assay type: protein-complex assay
Staphylococcus aureus [6] = experiment: Antibacterial activity against methicillin-resistant Staphylococcus aureus ATCC 33591 infected in iv dosed CD1 mouse model of septicemia assessed as mouse survival at 1 to 10 mg/kg, iv administered 0.5 to 3.5 hrs post injection measured for 7 days relative to control; assay type: functional; conditions: dose 1-10 mg/kg, time 7 day
In short: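 Female CD-1 mice (18–20 g), in groups of six, were infected IP with 1.3 × 10^8 CFU MRSA ATCC 33591 suspended in 8% hog gastric mucin (pH 7.5). Compound was given as the methanesulfonate salt in 5% DMSO/water for injection, by IV tail vein at 0.5, 1.5, 2.5 and 3.5 h post infection. Dose levels were 1, 5, 10, 25 and 50 mg/kg/dose. Survival was followed for 7 days against untreated infection controls.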

[7] = Metabolic stability in CD1 mouse microsomes assessed as half life; assay type: ADME, Microsome
Nav1.5 (late current) = Nav1.5 (late current) (Homo sapiens, UniProt Q14524); experiment: Inhibition of recombinant human Nav1.5 late expressed in human HEK293 cells at 100 uM in presence of ATXII by automated Qpatch clamp assay relative to contro; assay type: ADME, cell-based; conditions: HEK293 cells expressing recombinant human Nav1.5
CYP2B6 = CYP2B6 (Homo sapiens, UniProt P20813); experiment: Inhibition of CYP2B6 (unknown origin) at 10 uM relative to control; assay type: ADME
Pseudomonas aeruginosa = experiment: Antibacterial activity against Pseudomonas aeruginosa isolates by CLSI method; assay type: functional
Staphylococcus aureus [8] = experiment: Antibacterial activity against Staphylococcus aureus ATCC 29213 by CLSI method; assay type: functional
Cytochrome P450 2B6 = Cytochrome P450 2B6 (Homo sapiens, UniProt P20813); experiment: Inhibition of CYP2B6 (unknown origin); assay type: ADME
Enterococcus faecium = experiment: Antibacterial activity against vancomycin-resistant Enterococcus faecium by CLSI method; assay type: functional
Cytochrome P450 2C19 = Cytochrome P450 2C19 (Homo sapiens, UniProt P33261); experiment: Inhibition of CYP2C19 (unknown origin); assay type: ADME
HeLa = experiment: Cytotoxicity against human HeLa cells; assay type: cell-based
In short: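 THP-1, HepG2 and HeLa cells were exposed to compound from 128 to 0.0625 μg/mL. IC50 was obtained by nonlinear regression of the inhibition curves.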

[9] = Metabolic stability in human microsomes assessed as half life; assay type: ADME, Microsome
In short: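 Run at RTI International. Covers plasma protein binding (mouse, human; percent free), CACO-2 permeability and efflux, and microsomal stability (mouse and human microsomes) giving half-life.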

Staphylococcus aureus [10] = experiment: Antibacterial activity against Staphylococcus aureus harbouring GyrA D83N mutant by CLSI method; assay type: functional
[11] = target: DNA gyrase (Staphylococcus aureus) (UniProt P0A0K8+P20831); experiment: Inhibition of Staphylococcus aureus DNA Gyrase assessed as reduction in supercoiling pBR322 DNA by measuring induction of double strand breaks by ethidium bromide staining based agarose gel electrophoresis; assay type: protein-complex assay; conditions: dose 1-100 µM
In short: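 Gyrase-mediated cleavage of negatively supercoiled pBR322 ran for 30 min at 37 °C with compound at 0.5–200 μM. Single- and double-strand break products were quantified from gel lane fluorescence, corrected for differential emission of supercoiled versus linear DNA.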

[12] = Oral bioavailability in ICR (CD-1) mouse at 50 mg/kg measured up to 1440 mins by LC-MS/MS analysis; assay type: ADME, organism-based; conditions: in vivo
In short: (§2)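 Male ICR (CD-1) mice, 22 ± 2 g, given free base in DMSO/Solutol HS-15/0.9% NaCl (5/5/90) at 50 mg/kg PO or 10 mg/kg IV. Three mice per timepoint, 8 timepoints. Plasma taken by cardiac puncture at 10–1440 min (PO) or 3–1440 min (IV). Measured by LC-MS/MS, with parameters from noncompartmental analysis.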

CYP2C9 = CYP2C9 (Homo sapiens, UniProt P11712); experiment: Inhibition of CYP2C9 (unknown origin) at 10 uM relative to control; assay type: ADME
KCNQ1 = KCNQ1 (Homo sapiens, UniProt P51787); experiment: Inhibition of recombinant human KCNQ1 expressed in CHO-K1 cells at 100 uM by automated Qpatch clamp assay relative to control; assay type: ADME, cell-based; conditions: CHO-K1 cells expressing recombinant human KCNQ1
Staphylococcus aureus [13] = experiment: Antibacterial activity against cystic fibrosis isolate Staphylococcus aureus by CLSI method; assay type: functional
[14] = Tmax in ICR (CD-1) mouse at 50 mg/kg, po measured up to 1440 mins by LC-MS/MS analysis; assay type: ADME, organism-based; conditions: in vivo; in short: as §2
[15] = Volume of distribution at steady state in ICR (CD-1) mouse at 10 mg/kg, iv measured up to 1440 mins by LC-MS/MS analysis; assay type: ADME, organism-based; conditions: in vivo, read-out: Vdss; in short: as §2
[16] = Clearance in ICR (CD-1) mouse at 10 mg/kg, iv measured up to 1440 mins by LC-MS/MS analysis; assay type: ADME, organism-based; conditions: in vivo; in short: as §1
CYP1A2 = CYP1A2 (Homo sapiens, UniProt P05177); experiment: Inhibition of CYP1A2 (unknown origin) at 10 uM relative to control; assay type: ADME
Enterococcus faecalis = experiment: Antibacterial activity against vancomycin-resistant Enterococcus faecalis by CLSI method; assay type: functional

T1 sequence (Q9UK17 whole entry): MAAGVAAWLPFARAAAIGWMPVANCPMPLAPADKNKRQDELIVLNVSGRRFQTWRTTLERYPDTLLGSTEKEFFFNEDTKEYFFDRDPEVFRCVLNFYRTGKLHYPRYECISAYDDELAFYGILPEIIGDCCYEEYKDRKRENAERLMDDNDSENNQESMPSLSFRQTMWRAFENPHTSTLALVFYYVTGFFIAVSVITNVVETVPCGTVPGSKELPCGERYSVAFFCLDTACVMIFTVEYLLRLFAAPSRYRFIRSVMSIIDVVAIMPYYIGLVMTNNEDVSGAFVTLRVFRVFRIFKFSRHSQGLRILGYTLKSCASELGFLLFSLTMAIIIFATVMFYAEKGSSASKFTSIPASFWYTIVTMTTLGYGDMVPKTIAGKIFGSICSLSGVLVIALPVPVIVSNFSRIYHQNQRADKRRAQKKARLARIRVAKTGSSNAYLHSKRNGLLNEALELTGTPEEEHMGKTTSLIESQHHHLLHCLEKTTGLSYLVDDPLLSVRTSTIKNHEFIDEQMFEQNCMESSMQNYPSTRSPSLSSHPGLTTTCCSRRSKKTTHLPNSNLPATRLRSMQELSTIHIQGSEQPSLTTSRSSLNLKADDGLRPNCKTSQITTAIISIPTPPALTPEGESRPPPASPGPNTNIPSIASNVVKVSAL
CYP1A2, sequence (P05177 whole entry): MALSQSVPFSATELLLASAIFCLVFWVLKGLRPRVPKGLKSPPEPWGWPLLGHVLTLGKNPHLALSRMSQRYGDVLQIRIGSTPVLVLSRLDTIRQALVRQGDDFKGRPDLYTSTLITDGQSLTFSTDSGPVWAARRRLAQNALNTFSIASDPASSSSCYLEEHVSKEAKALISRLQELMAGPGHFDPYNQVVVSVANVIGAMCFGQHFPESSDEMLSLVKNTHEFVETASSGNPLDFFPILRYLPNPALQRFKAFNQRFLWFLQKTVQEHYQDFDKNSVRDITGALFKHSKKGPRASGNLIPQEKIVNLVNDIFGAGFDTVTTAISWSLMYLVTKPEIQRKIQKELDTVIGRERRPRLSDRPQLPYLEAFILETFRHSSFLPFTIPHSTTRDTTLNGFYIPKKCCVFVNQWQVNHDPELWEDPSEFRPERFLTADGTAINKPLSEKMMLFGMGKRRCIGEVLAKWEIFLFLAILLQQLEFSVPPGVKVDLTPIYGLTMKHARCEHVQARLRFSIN
CYP2C9, sequence (P11712 whole entry): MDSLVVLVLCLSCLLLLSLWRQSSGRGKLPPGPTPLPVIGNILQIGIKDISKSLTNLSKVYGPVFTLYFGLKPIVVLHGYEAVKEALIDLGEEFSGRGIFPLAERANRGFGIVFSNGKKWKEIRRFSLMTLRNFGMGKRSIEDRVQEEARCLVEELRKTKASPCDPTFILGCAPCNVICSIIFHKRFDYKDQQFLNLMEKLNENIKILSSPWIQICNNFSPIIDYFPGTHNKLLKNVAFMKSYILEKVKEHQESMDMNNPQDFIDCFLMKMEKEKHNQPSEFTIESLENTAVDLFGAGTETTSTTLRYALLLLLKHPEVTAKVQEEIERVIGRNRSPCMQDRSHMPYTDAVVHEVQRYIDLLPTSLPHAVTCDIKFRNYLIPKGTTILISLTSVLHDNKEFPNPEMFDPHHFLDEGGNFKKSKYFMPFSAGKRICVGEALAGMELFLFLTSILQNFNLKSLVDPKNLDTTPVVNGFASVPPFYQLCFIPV
KCNQ1, sequence (P51787 whole entry): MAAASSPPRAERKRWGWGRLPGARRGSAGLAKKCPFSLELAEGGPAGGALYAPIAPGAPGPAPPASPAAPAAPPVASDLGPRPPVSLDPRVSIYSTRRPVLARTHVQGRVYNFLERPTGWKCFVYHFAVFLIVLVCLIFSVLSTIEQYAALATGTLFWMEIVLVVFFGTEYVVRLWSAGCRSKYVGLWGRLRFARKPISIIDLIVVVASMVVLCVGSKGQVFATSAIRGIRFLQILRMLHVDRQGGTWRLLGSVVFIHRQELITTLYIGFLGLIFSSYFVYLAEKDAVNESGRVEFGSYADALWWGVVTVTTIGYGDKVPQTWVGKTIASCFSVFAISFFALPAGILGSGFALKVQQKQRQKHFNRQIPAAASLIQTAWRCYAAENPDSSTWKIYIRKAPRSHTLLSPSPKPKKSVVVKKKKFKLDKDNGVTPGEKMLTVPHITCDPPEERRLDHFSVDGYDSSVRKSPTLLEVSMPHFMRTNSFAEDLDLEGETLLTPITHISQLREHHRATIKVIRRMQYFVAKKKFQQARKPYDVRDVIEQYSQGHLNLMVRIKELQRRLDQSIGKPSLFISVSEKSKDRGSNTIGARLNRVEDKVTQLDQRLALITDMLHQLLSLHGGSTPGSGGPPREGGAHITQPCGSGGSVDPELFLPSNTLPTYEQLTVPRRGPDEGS
Nav1.5 (late current), sequence (Q14524 whole entry): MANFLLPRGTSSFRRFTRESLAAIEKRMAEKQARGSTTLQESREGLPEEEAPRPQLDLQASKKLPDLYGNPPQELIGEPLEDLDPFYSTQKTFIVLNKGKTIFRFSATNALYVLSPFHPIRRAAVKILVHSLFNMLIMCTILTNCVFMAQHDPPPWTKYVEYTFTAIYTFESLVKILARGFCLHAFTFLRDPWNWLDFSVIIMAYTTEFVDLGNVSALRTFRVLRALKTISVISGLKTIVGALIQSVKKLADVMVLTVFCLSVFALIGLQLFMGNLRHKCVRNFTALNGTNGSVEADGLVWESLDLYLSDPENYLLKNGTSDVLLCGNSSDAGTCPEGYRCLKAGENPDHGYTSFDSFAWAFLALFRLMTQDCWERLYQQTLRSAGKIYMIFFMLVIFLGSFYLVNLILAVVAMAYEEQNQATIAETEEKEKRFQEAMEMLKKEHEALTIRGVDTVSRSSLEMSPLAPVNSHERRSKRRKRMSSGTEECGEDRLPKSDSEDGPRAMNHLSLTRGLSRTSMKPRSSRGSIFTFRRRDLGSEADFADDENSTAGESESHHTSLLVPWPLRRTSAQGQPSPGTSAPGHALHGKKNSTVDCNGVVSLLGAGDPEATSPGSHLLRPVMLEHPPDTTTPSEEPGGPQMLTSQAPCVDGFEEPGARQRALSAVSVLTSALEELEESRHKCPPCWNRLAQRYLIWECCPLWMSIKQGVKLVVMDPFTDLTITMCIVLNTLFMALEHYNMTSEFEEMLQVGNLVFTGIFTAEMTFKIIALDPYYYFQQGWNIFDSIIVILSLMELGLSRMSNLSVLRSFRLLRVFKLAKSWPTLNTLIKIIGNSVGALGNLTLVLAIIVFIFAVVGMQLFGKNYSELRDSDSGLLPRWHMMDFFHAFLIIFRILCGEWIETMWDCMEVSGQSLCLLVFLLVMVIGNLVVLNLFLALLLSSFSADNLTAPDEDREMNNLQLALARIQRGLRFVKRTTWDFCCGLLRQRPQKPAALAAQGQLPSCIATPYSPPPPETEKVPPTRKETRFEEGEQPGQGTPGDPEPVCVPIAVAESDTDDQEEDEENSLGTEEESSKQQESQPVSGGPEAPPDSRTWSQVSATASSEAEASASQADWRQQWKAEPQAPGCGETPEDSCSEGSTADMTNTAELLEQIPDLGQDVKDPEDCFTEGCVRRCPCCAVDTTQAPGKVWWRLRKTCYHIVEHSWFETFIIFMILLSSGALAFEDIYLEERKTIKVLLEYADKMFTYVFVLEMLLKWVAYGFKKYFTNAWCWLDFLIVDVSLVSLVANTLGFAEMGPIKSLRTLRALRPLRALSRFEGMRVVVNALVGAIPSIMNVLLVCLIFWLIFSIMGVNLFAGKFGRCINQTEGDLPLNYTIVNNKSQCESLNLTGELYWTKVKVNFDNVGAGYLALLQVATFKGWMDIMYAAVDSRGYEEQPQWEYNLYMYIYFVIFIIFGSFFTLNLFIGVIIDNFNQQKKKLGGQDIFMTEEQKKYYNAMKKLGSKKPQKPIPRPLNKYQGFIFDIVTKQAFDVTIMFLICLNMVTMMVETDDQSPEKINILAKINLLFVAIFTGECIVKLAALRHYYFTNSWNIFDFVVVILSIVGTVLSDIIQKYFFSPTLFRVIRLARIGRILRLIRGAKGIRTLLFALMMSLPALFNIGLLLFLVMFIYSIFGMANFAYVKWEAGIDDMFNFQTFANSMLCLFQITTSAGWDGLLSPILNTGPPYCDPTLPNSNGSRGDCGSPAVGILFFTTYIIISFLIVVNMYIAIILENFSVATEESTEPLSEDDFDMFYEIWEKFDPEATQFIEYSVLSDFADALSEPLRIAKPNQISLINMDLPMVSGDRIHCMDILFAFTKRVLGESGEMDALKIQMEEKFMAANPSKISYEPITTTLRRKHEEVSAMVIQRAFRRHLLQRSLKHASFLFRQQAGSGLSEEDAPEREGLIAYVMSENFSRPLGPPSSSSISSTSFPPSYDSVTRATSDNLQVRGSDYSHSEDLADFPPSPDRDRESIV
Cytochrome P450 2B6, sequence (P20813 whole entry): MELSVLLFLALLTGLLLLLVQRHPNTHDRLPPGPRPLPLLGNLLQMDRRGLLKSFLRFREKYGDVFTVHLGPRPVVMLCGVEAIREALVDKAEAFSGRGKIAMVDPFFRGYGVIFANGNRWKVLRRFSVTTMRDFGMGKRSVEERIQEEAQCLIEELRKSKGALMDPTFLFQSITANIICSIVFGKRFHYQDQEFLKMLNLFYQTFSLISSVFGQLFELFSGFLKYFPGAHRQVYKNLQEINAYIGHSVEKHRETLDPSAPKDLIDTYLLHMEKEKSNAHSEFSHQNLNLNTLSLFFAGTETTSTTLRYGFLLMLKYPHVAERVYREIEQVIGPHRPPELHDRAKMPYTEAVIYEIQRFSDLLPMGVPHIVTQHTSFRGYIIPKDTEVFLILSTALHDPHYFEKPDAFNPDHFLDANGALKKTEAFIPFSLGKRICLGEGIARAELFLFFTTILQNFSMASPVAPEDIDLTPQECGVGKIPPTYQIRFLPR
CYP2B6, sequence (P20813 whole entry): as above

COc1ccc2ncc(F)c(C[C@H](O)[C@H]3OC[C@H](NCc4cc5c(nn4)OCCS5)CO3)c2n1
Cmax [1]: 7020 ng/mL
MIC (Staphylococcus aureus [2]): 0.25 µg/mL (≈ 0.511 µM)
inhibition at 100 µM (Kv4.3 (KCND3) [3]): < 25%
inhibition at 100 µM (Kv4.3 (KCND3) [4]): < 25%
Activity [5]: < 25%
Activity (HepaRG): 12%
IC50 (Topoisomerase IV): 3.5 µM
Survival (Staphylococcus aureus [6]): >50%
half-life [7]: 52 min
inhibition at 100 µM (Nav1.5 (late current)): < 25%
inhibition at 10 µM (CYP2B6): > 50%
MIC50 (Pseudomonas aeruginosa): > 64 µg/mL
MIC (Staphylococcus aureus [8]): 0.125 µg/mL (≈ 0.255 µM)
IC50 (Cytochrome P450 2B6): > 10 µM
MIC50 (Enterococcus faecium): 0.25 µg/mL (≈ 0.511 µM)
MIC90 (Enterococcus faecium): 1 µg/mL (≈ 2.04 µM)
IC50 (Cytochrome P450 2C19): > 10 µM
IC50 (HeLa): > 125 µM
half-life [9]: 94 min
MIC (Staphylococcus aureus [10]): 4 µg/mL (≈ 8.17 µM)
Activity [11]: Dose-Dependent Effect
bioavailability [12]: 49%
inhibition at 10 µM (CYP2C9): > 50%
inhibition at 100 µM (KCNQ1): < 25%
MIC (Staphylococcus aureus [13]): 0.125 µg/mL (≈ 0.255 µM)
Tmax [14]: 10.2 min
Vd [15]: 1 L/kg
clearance [16]: 69 mL/min/kg
inhibition at 10 µM (CYP1A2): > 50%
MIC50 (Enterococcus faecalis): 0.25 µg/mL (≈ 0.511 µM)
MIC90 (Enterococcus faecalis): 1 µg/mL (≈ 2.04 µM)
